Test results: article PMC6438848 (Saudi Pharmaceutical Journal : SPJ, 2018)

System: HT-29 cells (human colon adenocarcinoma)
Assay: In vitro antiproliferative assay
Format: cell-based
Conditions: Homo sapiens, HT-29, 72 h, read-out: IC50 ± SD

Compound	IC50 [µg/mL]
FC(F)(F)c1cccc([N+]2=NN(CCCl)CC2)c1.[Cl-] [2d, 1-(2-Chloroethyl)-3-(3-(trifluoromethyl)phenyl)-4,5-dihydro-1H-1,2,3-triazol-3-ium chloride]	31.7 ± 5.45
ClCCN1CC[N+](c2ccccc2)=N1.[Cl-] [2b, 1-(2-Chloroethyl)-3-phenyl-4,5-dihydro-1H-1,2,3-triazol-3-ium chloride]	48.9 ± 18.7
O=[N+]([O-])c1ccc([N+]2=NN(CCCl)CC2)cc1.[Cl-] [2g, 1-(2-Chloroethyl)-3-(4-nitrophenyl)-4,5-dihydro-1H-1,2,3-triazol-3-ium chloride]	47.6 ± 3.42
Cc1ccc([N+]2=NN(CCCl)CC2)cc1.[Cl-] [2c, 1-(2-Chloroethyl)-3-p-tolyl-4,5-dihydro-1H-1,2,3-triazol-3-ium chloride]	16.2 ± 7.37

System: MCF-7 cells (human breast carcinoma)
Assay: In vitro antiproliferative assay
Format: cell-based
Conditions: Homo sapiens, MCF7, 72 h, read-out: IC50 ± SD

Compound	IC50 [µg/mL]
Fc1ccc([N+]2=NN(CCCl)CC2)cc1.[Cl-] [2i, 1-(2-Chloroethyl)-3-(4-fluorophenyl)-4,5-dihydro-1H-1,2,3-triazol-3-ium chloride]	61.4 ± 21.8
FC(F)(F)c1cccc([N+]2=NN(CCCl)CC2)c1.[Cl-] [2d, 1-(2-Chloroethyl)-3-(3-(trifluoromethyl)phenyl)-4,5-dihydro-1H-1,2,3-triazol-3-ium chloride]	16.5 ± 4.14
ClCCN1CC[N+](c2ccccc2)=N1.[Cl-] [2b, 1-(2-Chloroethyl)-3-phenyl-4,5-dihydro-1H-1,2,3-triazol-3-ium chloride]	50.4 ± 8.08
O=[N+]([O-])c1ccc([N+]2=NN(CCCl)CC2)cc1.[Cl-] [2g, 1-(2-Chloroethyl)-3-(4-nitrophenyl)-4,5-dihydro-1H-1,2,3-triazol-3-ium chloride]	23.9 ± 7.48
Cc1ccc([N+]2=NN(CCCl)CC2)cc1.[Cl-] [2c, 1-(2-Chloroethyl)-3-p-tolyl-4,5-dihydro-1H-1,2,3-triazol-3-ium chloride]	19.8 ± 3.02

System: human cancer cell lines (MV-4-11, MCF-7, JURKAT, HT-29, Hep-G2, HeLa, Du-145, DAUDI)
Assay: In vitro antiproliferative assay, summary over several cancer cell lines
Format: cell-based
Conditions: read-out: IC50 values in relation to other cell lines

Compound	IC50 [µg/mL]
FC(F)(F)c1cccc([N+]2=NN(CCCl)CC2)c1.[Cl-] [2d, 1-(2-Chloroethyl)-3-(3-(trifluoromethyl)phenyl)-4,5-dihydro-1H-1,2,3-triazol-3-ium chloride]	12.5 to 36.4
Cc1ccc([N+]2=NN(CCCl)CC2)cc1.[Cl-] [2c, 1-(2-Chloroethyl)-3-p-tolyl-4,5-dihydro-1H-1,2,3-triazol-3-ium chloride]	12.5 to 36.4

System: DAUDI cells (Burkitt lymphoma)
Assay: In vitro antiproliferative assay
Format: cell-based, human
Conditions: Homo sapiens, Daudi, 72 h, read-out: IC50 ± SD

Compound	IC50 [µg/mL]
Fc1ccc([N+]2=NN(CCCl)CC2)cc1.[Cl-] [2i, 1-(2-Chloroethyl)-3-(4-fluorophenyl)-4,5-dihydro-1H-1,2,3-triazol-3-ium chloride]	75.6 ± 17.8
FC(F)(F)c1cccc([N+]2=NN(CCCl)CC2)c1.[Cl-] [2d, 1-(2-Chloroethyl)-3-(3-(trifluoromethyl)phenyl)-4,5-dihydro-1H-1,2,3-triazol-3-ium chloride]	17.6 ± 2.29
ClCCN1CC[N+](c2ccccc2)=N1.[Cl-] [2b, 1-(2-Chloroethyl)-3-phenyl-4,5-dihydro-1H-1,2,3-triazol-3-ium chloride]	40.2 ± 4.29
Cc1ccc([N+]2=NN(CCCl)CC2)cc1.[Cl-] [2c, 1-(2-Chloroethyl)-3-p-tolyl-4,5-dihydro-1H-1,2,3-triazol-3-ium chloride]	4.91 ± 1.53

System: MCF-10A normal human mammary gland epithelial cells
Assay: cells
Format: cell-based
Conditions: Homo sapiens, MCF-10A, 72 h, read-out: IC50 ± SD

Compound	IC50 [µg/mL]
FC(F)(F)c1cccc([N+]2=NN(CCCl)CC2)c1.[Cl-] [2d, 1-(2-Chloroethyl)-3-(3-(trifluoromethyl)phenyl)-4,5-dihydro-1H-1,2,3-triazol-3-ium chloride]	32.6 ± 2.79
O=[N+]([O-])c1ccc([N+]2=NN(CCCl)CC2)cc1.[Cl-] [2g, 1-(2-Chloroethyl)-3-(4-nitrophenyl)-4,5-dihydro-1H-1,2,3-triazol-3-ium chloride]	36.6 ± 9.52
Cc1ccc([N+]2=NN(CCCl)CC2)cc1.[Cl-] [2c, 1-(2-Chloroethyl)-3-p-tolyl-4,5-dihydro-1H-1,2,3-triazol-3-ium chloride]	61.6 ± 13.1

Same assay, conditions: MCF-10A vs MCF-7, JURKAT, HT-29, Hep-G2, HeLa, Du-145, DAUDI

Compound	cytotoxic activity against MCF-10A, times lower than against cancer cell lines
FC(F)(F)c1cccc([N+]2=NN(CCCl)CC2)c1.[Cl-] [2d, 1-(2-Chloroethyl)-3-(3-(trifluoromethyl)phenyl)-4,5-dihydro-1H-1,2,3-triazol-3-ium chloride]	1–5 times
Cc1ccc([N+]2=NN(CCCl)CC2)cc1.[Cl-] [2c, 1-(2-Chloroethyl)-3-p-tolyl-4,5-dihydro-1H-1,2,3-triazol-3-ium chloride]	1–5 times

Same assay, conditions: MCF-10A vs MV4-11 (cancer cell lines)

Compound	cytotoxic activity against MCF-10A, times lower than against cancer cells
FC(F)(F)c1cccc([N+]2=NN(CCCl)CC2)c1.[Cl-] [2d, 1-(2-Chloroethyl)-3-(3-(trifluoromethyl)phenyl)-4,5-dihydro-1H-1,2,3-triazol-3-ium chloride]	6–11 times
Cc1ccc([N+]2=NN(CCCl)CC2)cc1.[Cl-] [2c, 1-(2-Chloroethyl)-3-p-tolyl-4,5-dihydro-1H-1,2,3-triazol-3-ium chloride]	6–11 times

System: MV-4-11 cells (biphenotypic B myelomonocytic leukemia)
Assay: In vitro antiproliferative assay
Format: cell-based, human
Conditions: Homo sapiens, MV4-11, 72 h, read-out: IC50 ± SD

Compound	IC50 [µg/mL]
Fc1ccc([N+]2=NN(CCCl)CC2)cc1.[Cl-] [2i, 1-(2-Chloroethyl)-3-(4-fluorophenyl)-4,5-dihydro-1H-1,2,3-triazol-3-ium chloride]	51.4 ± 11.9
FC(F)(F)c1cccc([N+]2=NN(CCCl)CC2)c1.[Cl-] [2d, 1-(2-Chloroethyl)-3-(3-(trifluoromethyl)phenyl)-4,5-dihydro-1H-1,2,3-triazol-3-ium chloride]	5.59 ± 3.03
ClCCN1CC[N+](c2ccccc2)=N1.[Cl-] [2b, 1-(2-Chloroethyl)-3-phenyl-4,5-dihydro-1H-1,2,3-triazol-3-ium chloride]	44.6 ± 4.37
O=[N+]([O-])c1ccc([N+]2=NN(CCCl)CC2)cc1.[Cl-] [2g, 1-(2-Chloroethyl)-3-(4-nitrophenyl)-4,5-dihydro-1H-1,2,3-triazol-3-ium chloride]	14.1 ± 7.75
Cc1ccc([N+]2=NN(CCCl)CC2)cc1.[Cl-] [2c, 1-(2-Chloroethyl)-3-p-tolyl-4,5-dihydro-1H-1,2,3-triazol-3-ium chloride]	5.42 ± 2.52

System: Du-145 cells (human prostate carcinoma)
Assay: In vitro antiproliferative assay
Format: cell-based
Conditions: Homo sapiens, DU-145, 72 h, read-out: IC50 ± SD

Compound	IC50 [µg/mL]
FC(F)(F)c1cccc([N+]2=NN(CCCl)CC2)c1.[Cl-] [2d, 1-(2-Chloroethyl)-3-(3-(trifluoromethyl)phenyl)-4,5-dihydro-1H-1,2,3-triazol-3-ium chloride]	30.9 ± 3.15
O=[N+]([O-])c1ccc([N+]2=NN(CCCl)CC2)cc1.[Cl-] [2g, 1-(2-Chloroethyl)-3-(4-nitrophenyl)-4,5-dihydro-1H-1,2,3-triazol-3-ium chloride]	34.1 ± 1.35
Cc1ccc([N+]2=NN(CCCl)CC2)cc1.[Cl-] [2c, 1-(2-Chloroethyl)-3-p-tolyl-4,5-dihydro-1H-1,2,3-triazol-3-ium chloride]	36.4 ± 5.29

System: not listed separately
Assay: Determination of lipophilicity by RP UPLC
Format: physicochemical
Conditions: not given
Method in brief: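 Kinetex C18 column (150 × 4.6 mm, 2.6 µm) on a UPLC with UV detection at 254 nm. Test compound was dissolved in methanol at 10 µg/ml. Isocratic methanol fractions ran at 0.5 ml/min and 25 °C. Dead time was taken from uracil. log k was regressed linearly on methanol fraction Φ (Soczewiński–Wachtmeister), giving log kw as the intercept and S as the slope.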

Compound	Φ0 lipophilicity parameter (−log kw/S)
Fc1ccc([N+]2=NN(CCCl)CC2)cc1.[Cl-] [2i, 1-(2-Chloroethyl)-3-(4-fluorophenyl)-4,5-dihydro-1H-1,2,3-triazol-3-ium chloride]	1.824
FC(F)(F)c1cccc([N+]2=NN(CCCl)CC2)c1.[Cl-] [2d, 1-(2-Chloroethyl)-3-(3-(trifluoromethyl)phenyl)-4,5-dihydro-1H-1,2,3-triazol-3-ium chloride]	1.204
ClCCN1CC[N+](c2ccccc2)=N1.[Cl-] [2b, 1-(2-Chloroethyl)-3-phenyl-4,5-dihydro-1H-1,2,3-triazol-3-ium chloride]	1.519
O=[N+]([O-])c1ccc([N+]2=NN(CCCl)CC2)cc1.[Cl-] [2g, 1-(2-Chloroethyl)-3-(4-nitrophenyl)-4,5-dihydro-1H-1,2,3-triazol-3-ium chloride]	2.532
Cc1ccc([N+]2=NN(CCCl)CC2)cc1.[Cl-] [2c, 1-(2-Chloroethyl)-3-p-tolyl-4,5-dihydro-1H-1,2,3-triazol-3-ium chloride]	1.338

Same assay, conditions: Kinetex C18, methanol 0.65-0.95 v/v, 25 °C

Compound	log kw (capacity factor of the analyte in pure water)
Fc1ccc([N+]2=NN(CCCl)CC2)cc1.[Cl-] [2i, 1-(2-Chloroethyl)-3-(4-fluorophenyl)-4,5-dihydro-1H-1,2,3-triazol-3-ium chloride]	−1.873
FC(F)(F)c1cccc([N+]2=NN(CCCl)CC2)c1.[Cl-] [2d, 1-(2-Chloroethyl)-3-(3-(trifluoromethyl)phenyl)-4,5-dihydro-1H-1,2,3-triazol-3-ium chloride]	−3.373
ClCCN1CC[N+](c2ccccc2)=N1.[Cl-] [2b, 1-(2-Chloroethyl)-3-phenyl-4,5-dihydro-1H-1,2,3-triazol-3-ium chloride]	−2.002

Same assay, conditions: log k = log kw + SΦ

Compound	-S (slope of the regression curve)
Fc1ccc([N+]2=NN(CCCl)CC2)cc1.[Cl-] [2i, 1-(2-Chloroethyl)-3-(4-fluorophenyl)-4,5-dihydro-1H-1,2,3-triazol-3-ium chloride]	1.027
FC(F)(F)c1cccc([N+]2=NN(CCCl)CC2)c1.[Cl-] [2d, 1-(2-Chloroethyl)-3-(3-(trifluoromethyl)phenyl)-4,5-dihydro-1H-1,2,3-triazol-3-ium chloride]	2.802
ClCCN1CC[N+](c2ccccc2)=N1.[Cl-] [2b, 1-(2-Chloroethyl)-3-phenyl-4,5-dihydro-1H-1,2,3-triazol-3-ium chloride]	1.318
O=[N+]([O-])c1ccc([N+]2=NN(CCCl)CC2)cc1.[Cl-] [2g, 1-(2-Chloroethyl)-3-(4-nitrophenyl)-4,5-dihydro-1H-1,2,3-triazol-3-ium chloride]	0.594
Cc1ccc([N+]2=NN(CCCl)CC2)cc1.[Cl-] [2c, 1-(2-Chloroethyl)-3-p-tolyl-4,5-dihydro-1H-1,2,3-triazol-3-ium chloride]	2.000

System: JURKAT cells (human leukemic T-cell lymphoblast)
Assay: In vitro antiproliferative assay
Format: cell-based
Conditions: Homo sapiens, Jurkat, 72 h, read-out: IC50 ± SD

Compound	IC50 [µg/mL]
FC(F)(F)c1cccc([N+]2=NN(CCCl)CC2)c1.[Cl-] [2d, 1-(2-Chloroethyl)-3-(3-(trifluoromethyl)phenyl)-4,5-dihydro-1H-1,2,3-triazol-3-ium chloride]	24.3 ± 1.22
ClCCN1CC[N+](c2ccccc2)=N1.[Cl-] [2b, 1-(2-Chloroethyl)-3-phenyl-4,5-dihydro-1H-1,2,3-triazol-3-ium chloride]	68.5 ± 6.36
O=[N+]([O-])c1ccc([N+]2=NN(CCCl)CC2)cc1.[Cl-] [2g, 1-(2-Chloroethyl)-3-(4-nitrophenyl)-4,5-dihydro-1H-1,2,3-triazol-3-ium chloride]	49.1 ± 14.1
Cc1ccc([N+]2=NN(CCCl)CC2)cc1.[Cl-] [2c, 1-(2-Chloroethyl)-3-p-tolyl-4,5-dihydro-1H-1,2,3-triazol-3-ium chloride]	13.1 ± 0.503

System: HeLa cells (human cervical carcinoma)
Assay: In vitro antiproliferative assay
Format: cell-based
Conditions: Homo sapiens, 72 h, read-out: IC50 ± SD

Compound	IC50 [µg/mL]
Fc1ccc([N+]2=NN(CCCl)CC2)cc1.[Cl-] [2i, 1-(2-Chloroethyl)-3-(4-fluorophenyl)-4,5-dihydro-1H-1,2,3-triazol-3-ium chloride]	51.3 ± 14.7
FC(F)(F)c1cccc([N+]2=NN(CCCl)CC2)c1.[Cl-] [2d, 1-(2-Chloroethyl)-3-(3-(trifluoromethyl)phenyl)-4,5-dihydro-1H-1,2,3-triazol-3-ium chloride]	22.7 ± 2.98
ClCCN1CC[N+](c2ccccc2)=N1.[Cl-] [2b, 1-(2-Chloroethyl)-3-phenyl-4,5-dihydro-1H-1,2,3-triazol-3-ium chloride]	39.4 ± 11.5
O=[N+]([O-])c1ccc([N+]2=NN(CCCl)CC2)cc1.[Cl-] [2g, 1-(2-Chloroethyl)-3-(4-nitrophenyl)-4,5-dihydro-1H-1,2,3-triazol-3-ium chloride]	29 ± 5.35
Cc1ccc([N+]2=NN(CCCl)CC2)cc1.[Cl-] [2c, 1-(2-Chloroethyl)-3-p-tolyl-4,5-dihydro-1H-1,2,3-triazol-3-ium chloride]	18.1 ± 7.04

System: Hep-G2 cells (human hepatocellular carcinoma)
Assay: In vitro antiproliferative assay
Format: cell-based
Conditions: Homo sapiens, HepG2, 72 h, read-out: IC50 ± SD

Compound	IC50 [µg/mL]
Fc1ccc([N+]2=NN(CCCl)CC2)cc1.[Cl-] [2i, 1-(2-Chloroethyl)-3-(4-fluorophenyl)-4,5-dihydro-1H-1,2,3-triazol-3-ium chloride]	70.2 ± 13.9
FC(F)(F)c1cccc([N+]2=NN(CCCl)CC2)c1.[Cl-] [2d, 1-(2-Chloroethyl)-3-(3-(trifluoromethyl)phenyl)-4,5-dihydro-1H-1,2,3-triazol-3-ium chloride]	14.9 ± 1.08
ClCCN1CC[N+](c2ccccc2)=N1.[Cl-] [2b, 1-(2-Chloroethyl)-3-phenyl-4,5-dihydro-1H-1,2,3-triazol-3-ium chloride]	37.9 ± 17.1
O=[N+]([O-])c1ccc([N+]2=NN(CCCl)CC2)cc1.[Cl-] [2g, 1-(2-Chloroethyl)-3-(4-nitrophenyl)-4,5-dihydro-1H-1,2,3-triazol-3-ium chloride]	32.1 ± 1.4
Cc1ccc([N+]2=NN(CCCl)CC2)cc1.[Cl-] [2c, 1-(2-Chloroethyl)-3-p-tolyl-4,5-dihydro-1H-1,2,3-triazol-3-ium chloride]	23.8 ± 5.36
